Source: PubChem
An excerpt weighted towards active compounds, which were near 3.5% of everything screened.
MrgX1 agonist: agonists of human MrgX1 receptor; AID 588627; MrgX1-HEK293 cells, Fluo-4 calcium fluorescence, agonist mode; active compounds read high; Q96LB2; B-score at 10 µM; hit rate 0.44% among 310,000;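 active means calcium response B-score plate-corrected fluorescence ratio at least 3 library SD, with starting fluorescence B-score inside 5 SD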
Target sequence (Q96LB2 whole entry, looked up): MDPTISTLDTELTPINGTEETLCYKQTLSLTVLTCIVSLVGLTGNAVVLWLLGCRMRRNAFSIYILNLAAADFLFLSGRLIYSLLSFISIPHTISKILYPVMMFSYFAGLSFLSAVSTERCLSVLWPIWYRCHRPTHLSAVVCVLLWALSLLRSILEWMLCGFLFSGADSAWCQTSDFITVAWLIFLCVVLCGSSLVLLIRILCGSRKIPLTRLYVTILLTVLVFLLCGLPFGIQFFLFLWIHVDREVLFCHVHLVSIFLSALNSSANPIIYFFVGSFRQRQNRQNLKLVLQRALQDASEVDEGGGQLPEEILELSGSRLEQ
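Material – MrgX1-expressing HEK293 cells · Input – 15,000 cells seeded per well · Dosing – compound as first of three additions · Times – overnight seeding, then 1 h dark dye loading · Measured by – kinetic Fluo-4 NW fluorescence of intracellular calcium · Read-out – B-scored fluorescence response ratio · Benchmarks – positive and negative control wells on each plate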
MrgX1 PAM: allosterically activates human MrgX1 receptor signaling | MrgX1-HEK293, Fluo-4 calcium flux, FDSS; active compounds read high | B-score at 10 µM | hit rate 0.63% among 310,000 | AID 588675;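 active means plate-corrected calcium response at least 3 library SD above typical, normal starting fluorescence, not activating the receptor alone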;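 further: compound read alongside a low EC10 to EC30 dose of BAM8-22 agonist; peak minus trough fluorescence over baseline measured at the second addition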
RGS4 block: inhibitors of human RGS4. P49798. HEK293 M3R/RGS4 inducible, Fluo-4 calcium flux; active compounds read high; triggered by carbachol at its EC20. B-score at 10 µM. hit rate 0.45% among 310,000. AID 463165;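 active means B-score, a plate-corrected calcium signal, over three deviations above library mean, with baseline fluorescence within five deviations of library mean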;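 further: RGS4 expression induced by doxycycline in cells with stable M3 receptor; B-score is computed from the integrated fluorescence ratio over baseline after carbachol; higher B-score means a larger calcium signal and so more RGS4 inhibition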
RGS4 pot: RGS4 potentiation or activation. HEK293 M3R/inducible RGS4, carbachol calcium flux Fluo4; active compounds read low. B-score at 10 µM. hit rate 0.92% among 310,000;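 active means B-score of the integrated calcium signal more than 4 SD below the library mean, with starting fluorescence not abnormally high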;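 further: negative B-score means reduced calcium response which marks RGS4 activation or potentiation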
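Assay system: HEK293 FlpIn-TREx cells, stable M3R, doxycycline-inducible RGS4 / Probe or stimulus: carbachol, ECmax concentration / Times: overnight RGS4 induction, 30 min dye load 37 °C, 20 min compound RT / Signal: kinetic calcium fluorescence imaging with Fluo4-AM dye, 2 µM / Measure: Agonist-evoked peak-minus-minimum fluorescence over baseline, integrated ratio, B score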
MrgX1 antagonist: blocks BAM8-22 activation of human MrgX1 receptor; Q96LB2; MRGX1-HEK293 calcium flux, Fluo-4, BAM8-22 antagonism; active compounds read low; B-score at 10 µM; hit rate 1.3% among 310,000; AID 588676;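 active means calcium-response B-score plate-corrected more than 3 library SD below zero, starting fluorescence within 5 deviations, no agonist response on first addition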;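 further: peak minus trough fluorescence over baseline after final BAM8-22 challenge near maximal dose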
Active calls of the source: *; i = inactive; nt = no result given.

SMILES | MrgX1 agonist | MrgX1 PAM | RGS4 block | RGS4 pot | MrgX1 antagonist
O=C(CCS(=O)(=O)c1ccccc1)Nc1cccc2c1C(=O)NC2=O | i | i | i | i | i
Cc1ccc(N2C(=O)CC(NNC(=O)Cc3ccc(F)cc3)C2=O)cc1Cl (configuration not stated) | i | i | i | i | i
CC(=O)NC(c1cccc([N+](=O)[O-])c1)c1c(OC(C)=O)ccc2ccccc12 (configuration not stated) | i | i | i | i | i
Cc1cc(C)c(NC(=O)c2ccc3c(c2)CCN3S(C)(=O)=O)c(C)c1 | i | i | i | i | i
CCC(C)[C@H]1CNC(=S)N1CCc1cc(C(F)(F)F)cc(C(F)(F)F)c1 (some centres not stated) | i | i | i | i | -5.2*
C/C(=N\N(Cc1ccccc1)c1ccccc1)c1ccncc1 | i | i | i | -9.2* | i
CC(C)[C@H](NC(=O)c1ccco1)C(=O)OCC(=O)c1ccc2c(c1)NC(=O)CO2 | i | i | i | i | i
Cc1ccc(/C=C/C(=O)c2ccc([N+](=O)[O-])o2)cc1 | i | i | 9.8* | i | i
CC(C)(C)C(=O)NC(=S)NNC(=O)c1ccc(-c2ccccc2)cc1 | 179* | i | i | -7.5* | i
CC(=O)Nc1ccc(S(=O)(=O)Nc2nc3ccccc3nc2Nc2cccc(O)c2)cc1 | i | i | i | i | i
Cc1ccc(NC(=O)CNC(=O)Cc2cccc3ccccc23)c(O)c1 | i | i | i | i | i
CCOc1ccc(C(CC(=O)O)NC(=O)COc2ccccc2)cc1OC (configuration not stated) | i | i | i | i | -5.8*
C=CCn1c(C)cc(C(=O)CN2NS(=O)(=O)c3ccccc3C2=O)c1C | i | 7.1* | i | i | i
BrC(/C=C\c1ccccc1)=N/Nc1nc(N2CCOCC2)nc(N2CCOCC2)n1 | i | i | i | i | -8*
CN1C/C(=C\c2ccc(N3CCOCC3)cc2)C(=O)/C(=C/c2ccc(N3CCOCC3)cc2)C1 | i | i | i | i | i
Cc1c(CCC(=O)O)c(=O)oc2c(C)c3occ(-c4ccc(Cl)cc4)c3cc12 | i | 6.6* | i | i | i
CCOC(=O)c1c(-n2cnnn2)sc2c1CCCC2 | i | i | i | i | i
COc1ccc2c(C)cc(N3CCN(Cc4ccccc4)CC3)nc2c1 | i | i | i | i | i
CC(=O)/C(=N/Nc1ccc(Br)cc1)N1CCCc2ccccc21 | i | i | i | -7.7* | i
COc1cc(-c2nnc(CSc3nnc(Nc4ccc(C(C)C)cc4)s3)o2)cc(OC)c1OC | i | i | i | i | i
CC(CCc1ccccc1)NCc1cccc2ccccc12 (configuration not stated) | i | i | i | i | i
Cc1ccc(C(=O)Nc2ccccc2Oc2ccccc2)o1 | i | i | i | i | -4.5*
CCCN(CCC)CCCNC(=S)Nc1ccc2nc(N3CCN(C)CC3)cc(C)c2c1 | 29* | i | i | i | i
COc1ccc(-c2noc3c2-c2nc(-c4ccc(C)cc4)sc2CC3)cc1 | i | i | i | i | -4.6*
CC1CCC2(CC1)NC(=O)N(CC(=O)Nc1cccc(S(=O)(=O)N3CCOCC3)c1)C2=O (configuration not stated) | i | i | i | i | i
COc1ccccc1C(C#N)N1N=C(C)CC1c1ccccc1 (configuration not stated) | 28* | i | i | i | i
CCOC(=O)CSc1nc2ccc(NC(=O)CSc3nnnn3Cc3ccccc3)cc2s1 | i | 6.9* | i | i | i
C=CCSc1nnc(CNC(=O)c2ccc(Cl)cc2)n1CC | i | i | i | i | i
